Laboratory results: ChEMBL document CHEMBL2069213, “Synthesis and evaluation of small libraries of triazolylmethoxy chalcones, flavanones and 2-aminopyrimidines as inhibitors of mycobacterial FAS-II and PknG” (Bioorg Med Chem, 2012)
Active and inactive are the calls of the source. The rule behind the calls is not given here.

Columns and labels:
Mycolicibacterium aurum [1] = assay: Growth inhibition of Mycobacterium aurum expressing Mycobacterium tuberculosis H37Rv kas operon in fusion Escherichia coli lacZ gene at 50 uM incubated for 12 hrs; format: functional; conditions: read-out: GI
Mycolicibacterium aurum [2] = assay: Growth inhibition of Mycobacterium aurum expressing Mycobacterium tuberculosis H37Rv kas operon in fusion Escherichia coli lacZ gene at 100 uM incubated for 12 hrs; format: functional; conditions: read-out: GI
[3] = Toxicity against macrophages incubated for 48 hrs by resazurin dye reduction assay; format: cell-based, Macrophage
In short: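 Macrophages from subconfluent monolayers seeded ~1 × 10^6 cells/well in RPMI-1640; compounds 100 to 12.5 µM, 48 h at 37 °C, 5% CO2; resazurin added for 4 h, fluorescence 535/590 nm read against untreated wells as % viability; CC50 taken from viability-versus-concentration plot; triplicates.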

[4] = molecular target: Serine/threonine-protein kinase PknG (Mycobacterium tuberculosis) (UniProt P9WI73); assay: Inhibition of Mycobacterium tuberculosis recombinant PKnG expressed in Escherichia coli BL21 (DE3) cells using myelin basic protein substrate at 100 uM by luciferase activity based ADP-Glo-luminescent kinase assay
Chain of Serine/threonine-protein kinase PknG (Mycobacterium tuberculosis) (P9WI73 whole entry, the tested form may be a part): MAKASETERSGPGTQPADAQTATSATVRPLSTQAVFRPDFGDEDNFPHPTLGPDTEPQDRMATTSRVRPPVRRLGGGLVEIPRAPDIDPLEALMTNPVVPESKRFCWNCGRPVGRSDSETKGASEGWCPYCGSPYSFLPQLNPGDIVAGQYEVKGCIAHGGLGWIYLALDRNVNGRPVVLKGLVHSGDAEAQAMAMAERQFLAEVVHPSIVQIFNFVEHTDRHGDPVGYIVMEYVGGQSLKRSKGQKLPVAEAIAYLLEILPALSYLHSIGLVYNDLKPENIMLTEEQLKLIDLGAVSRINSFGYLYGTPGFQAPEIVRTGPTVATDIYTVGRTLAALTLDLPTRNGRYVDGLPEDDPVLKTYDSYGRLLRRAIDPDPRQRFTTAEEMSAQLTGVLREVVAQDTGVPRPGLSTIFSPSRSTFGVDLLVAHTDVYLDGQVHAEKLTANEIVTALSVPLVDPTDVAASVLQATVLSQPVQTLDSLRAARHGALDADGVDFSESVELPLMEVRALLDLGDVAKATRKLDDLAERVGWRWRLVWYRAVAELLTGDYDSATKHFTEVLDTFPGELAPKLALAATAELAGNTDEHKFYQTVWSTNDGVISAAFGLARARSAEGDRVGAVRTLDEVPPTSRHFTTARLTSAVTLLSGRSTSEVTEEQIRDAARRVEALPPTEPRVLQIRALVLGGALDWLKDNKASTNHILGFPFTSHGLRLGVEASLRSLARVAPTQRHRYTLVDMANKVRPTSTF
In short: (§1)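 6-His-PknG from M. tuberculosis genomic DNA cloned into pTriEx4, expressed in E. coli with 0.8 mM IPTG 4 h at 37 °C, purified by Ni2+-NTA then size exclusion. Compounds dissolved in DMSO; assayed with myelin basic protein substrate; ADP formed measured by ADP-Glo luminescence; AX20017 positive control; dose-response series.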

[5] = molecular target: Serine/threonine-protein kinase PknG (Mycobacterium tuberculosis) (UniProt P9WI73); assay: Inhibition of Mycobacterium tuberculosis recombinant PKnG expressed in Escherichia coli BL21 (DE3) cells using myelin basic protein substrate at 12.5 uM by luciferase activity based ADP-Glo-luminescent kinase assay; in short: as §1
[6] = molecular target: Serine/threonine-protein kinase PknG (Mycobacterium tuberculosis) (UniProt P9WI73); assay: Inhibition of Mycobacterium tuberculosis recombinant PKnG expressed in Escherichia coli BL21 (DE3) cells using myelin basic protein substrate at 25 uM by luciferase activity based ADP-Glo-luminescent kinase assay; in short: as §1
[7] = molecular target: Serine/threonine-protein kinase PknG (Mycobacterium tuberculosis) (UniProt P9WI73); assay: Inhibition of Mycobacterium tuberculosis recombinant PKnG expressed in Escherichia coli BL21 (DE3) cells using myelin basic protein substrate at 6.25 uM by luciferase activity based ADP-Glo-luminescent kinase assay; in short: as §1
[8] = molecular target: Serine/threonine-protein kinase PknG (Mycobacterium tuberculosis) (UniProt P9WI73); assay: Inhibition of Mycobacterium tuberculosis recombinant PKnG expressed in Escherichia coli BL21 (DE3) cells using myelin basic protein substrate at 3.125 uM by luciferase activity based ADP-Glo-luminescent kinase assay; in short: as §1
[9] = molecular target: Serine/threonine-protein kinase PknG (Mycobacterium tuberculosis) (UniProt P9WI73); assay: Inhibition of Mycobacterium tuberculosis recombinant PKnG expressed in Escherichia coli BL21 (DE3) cells using myelin basic protein substrate at 50 uM by luciferase activity based ADP-Glo-luminescent kinase assay; in short: as §1
Mycolicibacterium aurum [10] = assay: Inhibition of FAS2 in recombinant Mycobacterium aurum expressing Mycobacterium tuberculosis H37Rv kas operon in fusion Escherichia coli lacZ gene assessed as increase in beta-galactosidase activity at 50 uM incubated for 12 hrs by lacZ reporter gene assay
In short: (§2)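 Cells washed, sonicated in PBS pH 7.2; equal Bradford-quantified protein incubated with ONPG (4 mg/ml) 30 min at 37 °C, stopped with Na2CO3, read at 410 nm. Triplicates, experiment repeated twice; isoniazid positive control.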

Mycolicibacterium aurum [11] = assay: Inhibition of FAS2 in recombinant Mycobacterium aurum expressing Mycobacterium tuberculosis H37Rv kas operon in fusion Escherichia coli lacZ gene assessed as increase in beta-galactosidase activity at 100 uM incubated for 12 hrs by lacZ reporter gene assay; in short: as §2
Mycolicibacterium aurum [12] = assay: Inhibition of FAS2 in recombinant Mycobacterium aurum expressing hsp60 promoter in fusion Escherichia coli lacZ gene assessed as increase in beta-galactosidase activity at 50 uM incubated for 12 hrs by lacZ reporter gene assay
Mycolicibacterium aurum [13] = assay: Inhibition of FAS2 in recombinant Mycobacterium aurum expressing hsp60 promoter in fusion Escherichia coli lacZ gene assessed as increase in beta-galactosidase activity at 100 uM incubated for 12 hrs by lacZ reporter gene assay

Compound	inhibition of growth at 50 µM (Mycolicibacterium aurum [1])	inhibition of growth at 100 µM (Mycolicibacterium aurum [2])	inhibition [4]	further results
CCCCCCn1cc(COc2ccc(C(=O)/C=C/c3ccccc3)c(O)c2)nn1	16.8%	57.7%	–	–
Nc1nc(-c2ccc(Cl)cc2)cc(-c2ccc(OCc3cn(Cc4ccccc4)nn3)cc2O)n1	–	–	53%	CC50 at 48 h [3]: 66.6 µM; inhibition [5]: 5%; inhibition [6]: 19%; inhibition [7]: 5%; inhibition [8]: 4%
O=C(/C=C/c1cccc2ccccc12)c1ccc(OCc2cn(Cc3ccccc3)nn2)cc1O	2.6%	51.6%	–	–
Nc1nc(-c2ccc(OCc3cn(Cc4ccccc4)nn3)cc2O)cc(-c2cccc3ccccc23)n1	–	–	35%	CC50 at 48 h [3]: 71.3 µM; inhibition [5]: 11%; inhibition [9]: 25%; inhibition [6]: 7%; inhibition [7]: 9%; inhibition [8]: 0%
CC(C)c1ccc(/C=C/C(=O)c2ccc(OCc3cn(Cc4ccccc4)nn3)cc2O)cc1	0%	12.7%	–	–
CCCCCCn1cc(COc2ccc(-c3cc(-c4c(F)cccc4Cl)nc(N)n3)c(O)c2)nn1	–	–	11%	–
C#CCOc1ccc(C(C)=O)c(O)c1	2%	35.6%	–	–
CCCCCCn1cc(COc2ccc3c(c2)OC(c2ccc(Br)cc2)CC3=O)nn1 (stereo unspecified)	68.9%	75.1%	–	inhibition (Mycolicibacterium aurum [10]): Active; inhibition (Mycolicibacterium aurum [11]): Active; inhibition (Mycolicibacterium aurum [12]): inactive; inhibition (Mycolicibacterium aurum [13]): inactive; CC50 at 48 h [3]: 20.3 µM
C#CCOc1ccc(/C=C/C(=O)c2ccc(OCc3cn(Cc4ccccc4)nn3)cc2O)cc1	0%	22%	–	–
CCCCCCn1cc(COc2ccc(C(=O)/C=C/c3ccc(Br)cc3)c(O)c2)nn1	69.6%	76.5%	–	inhibition (Mycolicibacterium aurum [10]): inactive; inhibition (Mycolicibacterium aurum [11]): inactive; CC50 at 48 h [3]: > 100 µM
CCCCCCn1cc(COc2ccc(-c3cc(-c4ccc(Cl)cc4)nc(N)n3)c(O)c2)nn1	–	–	43%	CC50 at 48 h [3]: 30.3 µM; inhibition [9]: 0%; inhibition [6]: 0%; inhibition [7]: 0%; inhibition [8]: 0%
NC(=O)C1=C(NC(=O)C2CC2)CC2=C1CCCC2	–	–	–	inhibition [5]: 12%; inhibition [9]: 24%; inhibition [6]: 22%
CC(C)c1ccc(/C=C/C(=O)c2ccc(OCc3cn(Cc4ccc(Br)cc4)nn3)cc2O)cc1	0%	17.8%	–	–
O=C1CC(c2ccc(Cl)cc2)Oc2cc(OCc3cn(Cc4ccccc4)nn3)ccc21 (stereo unspecified)	46.9%	79.8%	–	–
Nc1nc(-c2ccccc2)cc(-c2ccc(OCc3cn(Cc4ccccc4)nn3)cc2O)n1	–	–	29%	CC50 at 48 h [3]: 76.5 µM; inhibition [5]: 18%; inhibition [9]: 37%; inhibition [6]: 14%; inhibition [7]: 4%; inhibition [8]: 5%
CCCCCCn1cc(COc2ccc(C(=O)/C=C/c3ccc(C(C)C)cc3)c(O)c2)nn1	0%	31.4%	–	–
O=C1CC(c2ccccc2)Oc2cc(OCc3cn(Cc4ccc(Br)cc4)nn3)ccc21 (stereo unspecified)	15.8%	66.1%	–	–
CCCCCCn1cc(COc2ccc(-c3cc(-c4cccc5ccccc45)nc(N)n3)c(O)c2)nn1	–	–	11%	–
COc1ccc(-c2cc(-c3ccc(OCc4cn(Cc5ccccc5)nn4)cc3O)nc(N)n2)cc1	–	–	43%	CC50 at 48 h [3]: 42.7 µM; inhibition [5]: 10%; inhibition [9]: 43%; inhibition [6]: 9%; inhibition [7]: 0%; inhibition [8]: 6%
Nc1nc(-c2ccc(OCc3cn(Cc4ccccc4)nn3)cc2O)cc(-c2c(F)cccc2Cl)n1	–	–	12%	–
O=C1CC(c2ccc(Br)cc2)Oc2cc(OCc3cn(Cc4ccc(Br)cc4)nn3)ccc21 (stereo unspecified)	50%	70.6%	–	inhibition (Mycolicibacterium aurum [10]): inactive; inhibition (Mycolicibacterium aurum [11]): inactive; CC50 at 48 h [3]: 87.5 µM
CCCCCCn1cc(COc2ccc3c(c2)OC(c2ccccc2)CC3=O)nn1 (stereo unspecified)	19%	70.2%	–	–
O=C1CC(c2ccccc2)Oc2cc(OCc3cn(Cc4ccccc4)nn3)ccc21 (stereo unspecified)	27%	74.8%	–	–

Compound	inhibition of growth at 50 µM (Mycolicibacterium aurum [1])	inhibition of growth at 100 µM (Mycolicibacterium aurum [2])	inhibition [4]	further results
CCCCCCn1cc(COc2ccc(-c3cc(-c4ccc(C(C)C)cc4)nc(N)n3)c(O)c2)nn1	–	–	5%	–
Nc1nc(-c2ccc(Br)cc2)cc(-c2ccc(OCc3cn(Cc4ccc(Br)cc4)nn3)cc2O)n1	–	–	19%	inhibition [5]: 0%; inhibition [9]: 0%; inhibition [6]: 0%; inhibition [7]: 0%; inhibition [8]: 5%
O=C(/C=C/c1cccc2ccccc12)c1ccc(OCc2cn(Cc3ccc(Br)cc3)nn2)cc1O	0%	63.2%	–	–
CC(C)c1ccc(-c2cc(-c3ccc(OCc4cn(Cc5ccc(Br)cc5)nn4)cc3O)nc(N)n2)cc1	–	–	5%	–
CC(C)c1ccc(-c2cc(-c3ccc(OCc4cn(Cc5ccccc5)nn4)cc3O)nc(N)n2)cc1	–	–	28%	CC50 at 48 h [3]: > 100 µM; inhibition [5]: 0%; inhibition [9]: 16%; inhibition [6]: 0%; inhibition [7]: 0%; inhibition [8]: 0%
CCCCCCn1cc(COc2ccc(C(=O)/C=C/c3cccc4ccccc34)c(O)c2)nn1	5.5%	18.8%	–	–
CCCCCCn1cc(COc2ccc(C(=O)/C=C/c3ccc(OC)cc3)c(O)c2)nn1	6.2%	44.7%	–	–
Nc1nc(-c2ccc(OCc3cn(Cc4ccc(Br)cc4)nn3)cc2O)cc(-c2cccc3ccccc23)n1	–	–	34%	CC50 at 48 h [3]: > 100 µM; inhibition [5]: 0%; inhibition [9]: 3%; inhibition [6]: 0%; inhibition [7]: 2%; inhibition [8]: 0%
CCCCCCn1cc(COc2ccc(C(=O)/C=C/c3ccc(Cl)cc3)c(O)c2)nn1	6.1%	59%	–	–
Nc1nc(-c2ccccc2)cc(-c2ccc(OCc3cn(Cc4ccc(Br)cc4)nn3)cc2O)n1	–	–	41%	CC50 at 48 h [3]: > 100 µM; inhibition [5]: 0%; inhibition [9]: 17%; inhibition [6]: 9%
CC(=O)c1ccc(OCc2cn(Cc3ccccc3)nn2)cc1O	23.7%	75.9%	–	inhibition (Mycolicibacterium aurum [10]): inactive; inhibition (Mycolicibacterium aurum [11]): inactive
CCCCCCn1cc(COc2ccc(C(C)=O)c(O)c2)nn1	93.1%	91.8%	–	inhibition (Mycolicibacterium aurum [10]): inactive; inhibition (Mycolicibacterium aurum [11]): inactive
CC(=O)c1ccc(OCc2cn(Cc3ccc(Br)cc3)nn2)cc1O	70.4%	73.7%	–	inhibition (Mycolicibacterium aurum [10]): inactive; inhibition (Mycolicibacterium aurum [11]): inactive
C#CCOc1ccc(/C=C/C(=O)c2ccc(OCc3cn(CCCCCC)nn3)cc2O)cc1	39.6%	56%	–	–
COc1ccc(/C=C/C(=O)c2ccc(OCc3cn(Cc4ccccc4)nn3)cc2O)cc1	25.5%	68.7%	–	–
CC(C)c1ccc(C2CC(=O)c3ccc(OCc4cn(Cc5ccc(Br)cc5)nn4)cc3O2)cc1 (stereo unspecified)	31%	72.5%	–	–
O=C(/C=C/c1ccc(Cl)cc1)c1ccc(OCc2cn(Cc3ccccc3)nn2)cc1O	11.6%	28%	–	–
C#CCOc1ccc(-c2cc(-c3ccc(OCc4cn(CCCCCC)nn4)cc3O)nc(N)n2)cc1	–	–	17%	–
O=C(/C=C/c1ccc(Br)cc1)c1ccc(OCc2cn(Cc3ccc(Br)cc3)nn2)cc1O	11.6%	28%	–	–
CCCCCCn1cc(COc2ccc3c(c2)OC(c2ccc(C(C)C)cc2)CC3=O)nn1 (stereo unspecified)	34.1%	56.4%	–	–
CCCCCCn1cc(COc2ccc(-c3cc(-c4ccc(OC)cc4)nc(N)n3)c(O)c2)nn1	–	–	4%	–
O=C(/C=C/c1c(F)cccc1Cl)c1ccc(OCc2cn(Cc3ccccc3)nn2)cc1O	17.6%	74.5%	–	–
